Bounds are passed on as bounds.

Holding throughout (format): functional
Experiment [1] relates to Rattus norvegicus. As to the kind of experiment: Percent change in volume of foot edema of test compound to that of positive control was determined at a dose of 31.6 mg/kg in rat; -26/-81.
In experiment [2] the test system is Rattus norvegicus. As to the kind of experiment: Percent change in volume of foot edema of test compound to that of positive control was determined at a dose of 31.6 mg/kg in rat; -26/-74.
The subject of experiment [3] is Rattus norvegicus. As to the kind of experiment: Percent change in volume of foot edema of test compound to that of positive control was determined at a dose of 10 mg/kg in rat.
The subject of experiment [4] is Rattus norvegicus. Description: Percent change in volume of foot edema of test compound to that of positive control was determined at a dose of 31.6 mg/kg in rat.
The species named for experiment [5] is Cavia porcellus. Description: Dose that protects 50% of guinea pig from collapse was determined in guinea pig anaphylaxis assay. To be noted: read-out: PD50. A digest of the protocol: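 Guinea pigs dosed by gavage (10 mL/kg) with compound in 0.5% Tween 80/water; reference theophylline 100 mg/kg po. At 1–24 h, exposed in chamber to aerosolized 1% (w/v) egg albumin at 10 L air/min for up to 5 min; protected if no collapse within 5 min. PD50 by Litchfield and Wilcoxon.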

For experiment [6], the system named is Rattus norvegicus. As to the kind of experiment: Percent change in volume of foot edema of test compound to that of positive control was determined at a dose of 31.6 mg/kg in rat; -90/-79.
Experiment [7] relates to Rattus norvegicus. As to the kind of experiment: Percent change in volume of foot edema of test compound to that of positive control was determined at a dose of 10 mg/kg in rat; -67/-72.
Experiment [8] has as its system Rattus norvegicus. Description: Percent change in volume of foot edema of test compound to that of positive control was determined at a dose of 3.16 mg/kg in rat; -52/-79.
Experiment [9] relates to Rattus norvegicus. As to the kind of experiment: Oral Antiallergic activity in the passive foot anaphylaxis (PFA) assay of various amines at the dose of 3.16 mg/kg; -42/-78.
Experiment [10] deals with Rattus norvegicus. As to the kind of experiment: Percent change in volume of foot edema of test compound to that of positive control was determined at a dose of 10 mg/kg in rat; -70/-88.
Experiment [11] has as its system Rattus norvegicus. Description: Percent change in volume of foot edema of test compound to that of positive control was determined at a dose of 31.6 mg/kg in rat; -91/-83.
Experiment [12] deals with Rattus norvegicus. As to the kind of experiment: Percent change in volume of foot edema of test compound to that of positive control was determined at a dose of 3.16 mg/kg in rat; -32/-93.
Experiment [13] deals with Rattus norvegicus. Description: Percent change in volume of foot edema of test compound to that of positive control was determined at a dose of 10 mg/kg in rat; -72/-83.
In experiment [14] the test system is Rattus norvegicus. As to the kind of experiment: Percent change in volume of foot edema of test compound to that of positive control was determined at a dose of 31.6 mg/kg in rat; -88/-83.
Experiment [15] has as its system Rattus norvegicus. As to the kind of experiment: Percent change in volume of foot edema of test compound to that of positive control was determined at a dose of 31.6 mg/kg in rat; -24/-58.
Experiment [16] concerns Rattus norvegicus. As to the kind of experiment: Percent change in volume of foot edema of test compound to that of positive control was determined at a dose of 10 mg/kg in rat; -39/-78.
The subject of experiment [17] is Rattus norvegicus. As to the kind of experiment: Percent change in volume of foot edema of test compound to that of positive control was determined at a dose of 31.6 mg/kg in rat; -70/-84.
Experiment [18] deals with Rattus norvegicus. Description: Percent change in volume of foot edema of test compound to that of positive control was determined at a dose of 3.16 mg/kg in rat; +22/-62.
The subject of experiment [19] is Rattus norvegicus. Description: Percent change in volume of foot edema of test compound to that of positive control was determined at a dose of 31.6 mg/kg in rat; […]/-78.
The test system of experiment [20] is Rattus norvegicus. Description: Percent change in volume of foot edema of test compound to that of positive control was determined at a dose of 10 mg/kg in rat; -50/-62.
The test system of experiment [21] is Rattus norvegicus. As to the kind of experiment: Percent change in volume of foot edema of test compound to that of positive control was determined at a dose of 31.6 mg/kg in rat; -49/-44.
Experiment [22] has as its system Rattus norvegicus. Description: Percent change in volume of foot edema of test compound to that of positive control was determined at a dose of 10 mg/kg in rat; -25/-44.
For experiment [23], the system named is Rattus norvegicus. Description: Percent change in volume of foot edema of test compound to that of positive control was determined at a dose of 31.6 mg/kg in rat; -54/-67.
The subject of experiment [24] is Rattus norvegicus. As to the kind of experiment: Percent change in volume of foot edema of test compound to that of positive control was determined at a dose of 10 mg/kg in rat; -5/-59.
For experiment [25], the system named is Rattus norvegicus. Description: Percent change in volume of foot edema of test compound to that of positive control was determined at a dose of 31.6 mg/kg in rat; -74/-67.
Experiment [26] relates to Rattus norvegicus. As to the kind of experiment: Percent change in volume of foot edema of test compound to that of positive control was determined at a dose of 10 mg/kg in rat; -41/-59.
For experiment [27], the system named is Rattus norvegicus. As to the kind of experiment: Percent change in volume of foot edema of test compound to that of positive control was determined at a dose of 31.6 mg/kg in rat; -29/-47.
Experiment [28] deals with Rattus norvegicus. As to the kind of experiment: Percent change in volume of foot edema of test compound to that of positive control was determined at a dose of 31.6 mg/kg in rat; -73/-65.
Experiment [29] has as its system Rattus norvegicus. As to the kind of experiment: Percent change in volume of foot edema of test compound to that of positive control was determined at a dose of 10 mg/kg in rat; -43/-81.

In the case of `O=C(O)C(=O)O.OC(CCN1CCCCC1)COc1ccccc1` (stereo unspecified), the PFA in experiment [1] is on record as -26.

Turning to `COc1cc(N2CCN(CCC(O)COc3ccccc3)CC2)cc(OC)c1OC.O=C(O)C(=O)O` (stereo unspecified), the PFA in experiment [2] is recorded as -26.

`Cl.Cl.O=[N+]([O-])c1ccc(OCC(O)CCN2CCN(c3ccccc3)CC2)cc1` (stereo unspecified): the PFA in experiment [3] is listed as -28; in [4], -92.

In the case of `Cl.Cl.OC(CCN1CCN(c2ccccn2)CC1)COc1ccc(F)cc1` (stereo unspecified), the ED50 in [5] worked out at 13.9 mg/kg. Further, the PFA was -90 in [6], -67 in experiment [7] and -52 in experiment [8].

Consider `COc1ccc(N2CCN(CCC(O)COc3ccc(F)cc3)CC2)cc1.Cl` (stereo unspecified), for which, in [5], the ED50 was > 178 mg/kg. Moreover, the PFA in experiment [9] is on record as -42; in experiment [10], -70; in [11], -91.

For the compound `Cl.OC(CCN1CCN(c2ccc(F)cc2)CC1)COc1ccc(F)cc1` (stereo unspecified), the ED50 in [5] was 3.06 mg/kg. The PFA is recorded as -32 in experiment [12], -72 in [13] and -88 in experiment [14].

For `CN1CCN(CCC(O)COc2ccccc2)CC1.O=C(O)/C=C\C(=O)O` (stereo unspecified), the PFA in [15] is on record as -24.

As to `O=C(O)/C=C\C(=O)O.O=C(O)/C=C\C(=O)O.OC(CCN1CCN(c2ccccn2)CC1)COc1ccccc1` (stereo unspecified), the PFA is reported as -39 in [16] and -70 in [17].

Take `Cc1cc(Cl)ccc1OCC(O)CCN1CCN(c2ccccc2)CC1.Cl.Cl` (stereo unspecified): the PFA in [18] was 22; in experiment [19], -69; in [20] it was -50.

On to `Cl.Cl.OC(CCN1CCN(c2ccccc2)CC1)COc1ccc(Cl)c(Cl)c1` (stereo unspecified), for which the values for the PFA in [21] and in experiment [22] were -49 and -25, respectively.

`Cl.Cl.OC(CCN1CCN(c2ccc(Cl)cc2)CC1)COc1ccc(Cl)cc1` (stereo unspecified): the PFA in experiment [23] is given as -54; in experiment [24], -5.

Take `Cc1cc(OCC(O)CCN2CCN(c3ccc(F)cc3)CC2)ccc1Cl.Cl.Cl` (stereo unspecified): the figures for the PFA in [25] and in experiment [26] were -74 and -41, respectively.

On to `OC(CCN1CCC(c2ccccc2)CC1)COc1ccccc1` (stereo unspecified), for which the PFA in [27] is reported as -29.

With `OC(CCN1CCN(c2ccccc2)CC1)COc1ccc(F)cc1` (stereo unspecified), the PFA in [28] was -73; in experiment [29], -43.

Source of the values: ChEMBL document CHEMBL1124808, “The synthesis and antiallergy activity of 1-(aryloxy)-4-(4-arylpiperazinyl)-2-butanol derivatives” (1990).
